Experimental data reported in the EternaBench riboswitch data.

Tested on: MS2 coat protein
Assay: apparent Kd, MS2 coat protein; higher = weaker binding; RNA-MaP array; FMN 200 µM where present
Summary of the method: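 The apparent Kd is the median of filtered binding-curve fits, one per cluster, to green signal normalised to red-channel RNA signal and control-cluster median Fmax. The clusters were on Illumina sequencing chips, and stalled E. coli RNA polymerase had transcribed the designs on them. Titration used SNAP-549-labelled MS2 coat protein from 0.7 or 1.5 nM, doubling to 3 µM, without and then with constant ligand, in 100 mM Tris-HCl pH 7.5, 80 mM KCl, 4 mM MgCl2, BSA, DTT, yeast tRNA and Tween-20.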

[1] = designed as: OFF switch for flavin mononucleotide, no ligand
[2] = ligand present: flavin mononucleotide, designed as: OFF switch for flavin mononucleotide
[3] = designed as: ON switch for flavin mononucleotide, no ligand
[4] = ligand present: flavin mononucleotide, designed as: ON switch for flavin mononucleotide

| Sequence | apparent Kd [1] | apparent Kd [2] | apparent Kd [3] | apparent Kd [4] |
| --- | --- | --- | --- | --- |
| GGAAAAUUGAUCCCUUUUUAUUACAUGAGGAUCACCCAUGUGCAGGAUAUCGAUUAUUAUAGUUUCGAGAAGGGCAAGAAUUGU | 40.3 nM | 276 nM |  |  |
| UGGACCGAGCUAUCGGUUGACUGGGAGGAUAUGACAUGAGGAUCACCCAUGUGGGAUCUAAAUUGUCAGAAGGCUCGUUCUGGG |  | 234 nM |  |  |
| AAAUGACAUGAGGAUCACCCAUGUCCACCAAAUGGAGGAUAUUGGACGGCAAAACGUUGUUAAGAAGGCCGAAAUU |  |  | 27.6 nM | 22.3 nM |
| GGGUACAUCGGAGGAUAUCAUGUAAAUACAUGAGGAUCACCCAUGUCGAUGGAGACAUCGGAGAUUGAGAAGGCCUAUGUACCG |  |  | 194 nM | 9.34 nM |
| AGUGAAUGUACAGGAUAUGCUGGACUUUGUCCAGCAGAAGGGUAUUAACAUGAGGAUCACCCAUGUUCAUUCACCAAAUUUAAU |  |  | 38.8 nM | 8.3 nM |
| AAUUAUUAUUGAGGAUAUGGUAGUGAAACACUACCAGAAGGCGGUAUAAACAUGAGGAUCACCCAUGUGAGCCUGAUGCUUAUG | 24.2 nM | 44.2 nM |  |  |
| GUCUGGCUAGGAUAUACAUAGUCCACGAGUCGGUUGCCCUGACAUGAGGAUCACCCAUGUAGAAGGAGCGAGAA | 19.4 nM | 18.6 nM |  |  |
| UCGAGCAGGGAAUGGUCGCUGAAGUAGGAUAUCCGCGUGGCCGUCCACAUGAGGAUCACCCAUGUGGAGAAGGGCUACAGCGAA | 6.07 nM | 6.58 nM |  |  |
| AAUAUGUUAGGAUAUGCGAAGUCAGGACACACACUGACGAAGCAGAAGGAACAUGAGGAUCACCCAUGUAAAAA | 27.3 nM | 31.4 nM |  |  |
| UCUAAUUAAAAUGAUUCAUCAACACAGGAUAUACCCGCAACAUGAGGAUCACCCAUGUAGGCCCGGUAGAAGGGUGCUUGGGAG |  |  | 20.5 nM | 6.9 nM |
| AGGACGAGGCAGAAGGGACAUGAGGAUCACCCAUGUACCGUGGUUCAGCAGUCAGGAUAUGCCGUACGUAAACAUAUCGUAAGA | 10.3 nM | 71 nM |  |  |
| GGUCCAUCAUGAGGAUAUGGCACCUUAUUGGUGCCAGAAGGCAUGUCUUUAGACAUGAGGAUCACCCAUGUAAAUAAUUGGACC |  |  | 1030 nM | 92.5 nM |
| AAUUCACAUGAGGAUCACCCAUGUCAGGAUAUGGUUUCACGUGUUUCUUUGCUUGAGGCCAGAAGGGACAGCUA | 71.8 nM | 94.4 nM |  |  |
| AUACUCAUGUAAGGAUAUGCAGUCGAAACGGCUGCAGAAGGUACUAUAAUACAUGAGGAUCACCCAUGUCAAAAUAAAAUAGUU |  |  | 30.3 nM | 22.7 nM |
| GUUGUCUAUGUAGGAUAUGCGAGGCGAGGCCUCGCAGAAGGACAUGAGGAUCACCCAUGUAUUGCGGUCUGCGUUCAGAUCGCU | 32.9 nM | 286 nM |  |  |
| GUGUUGUCAGGAUAUCUUACAUAACUAUCGUUGUUACCAUUGGAGAAGGGACAUGAGGAUCACCCAUGUUAUCG | 24.3 nM | 25.4 nM |  |  |
| GCCUUAUCUGUCAGGAUAUACAAUAUUUUUUUUUUGUAGAAGGGACAUGAGGAUCACCCAUGUACAUUACAUUG | 31.3 nM | 71.8 nM |  |  |
| GGGUACAUCGGAGGAUAUCAUGUAAAUACAUGAGGAUCACCCAUGUCGAUGGAGACAUCGGAGAUUGAGAAGGCUGAUGUACCG |  |  | 188 nM | 9.18 nM |
| ACAUGAGGAUCACCCAUGUAGAAUGAAGAAGGUAGAUACUUGAGGCUCACCCAUGUACAUAGGACUAAGGAUAUUCUAAUAAUU |  |  | 25 nM | 22 nM |
| GCCAUCGUAUGAGGAUAUGGCACCGAAACGGUGCCAGAAGGCAUGUCAAUAGACAUGAGGAUCACCCAUGUAUUAUCGAUGGCA |  |  | 367 nM | 37.1 nM |
| GUUUAGUGAGGAUAUGUGGCUUCGAUCGUGCGAAGAAGGCUACAGAAGGCACAUGAGGAUCACCCAUGUUCCUC | 101 nM | 728 nM |  |  |
| ACUUGUAAGCAGAAGGCAGUCAUUAUAUUCAUCAUGUAGACAUGAGGAUCACCCAUGUAUAGUACUGAGGAUAUGCAUCGAUAG | 6.75 nM | 10.3 nM |  |  |
| UGACCCAUGACAUGAGAUGACAUGAGGAUCACCCAUGUUUACAAGGAUAUGUUGAUGAAACAUCAACAGAAGGUGUAAUGGGAU | 53.7 nM | 385 nM |  |  |
| GCCAUCGGGUGAGGAUAUAAAAUUAUGAUUAAAUUAGAAGGCAUCUCAUAAGACAUGAGGAUCACCCAUGUAGUUAAGAUGGCA |  |  | 90.6 nM | 31.9 nM |

| Sequence | apparent Kd [1] | apparent Kd [2] | apparent Kd [3] | apparent Kd [4] |
| --- | --- | --- | --- | --- |
| ACAGGCUUCGAGAAGGACAUGAGGAUCACCCAUGUGCGUGUGAAGCAGCCGUGAGGCUGCAUCAUGUAGGAUAUCGGAGUCUGC | 73 nM | 557 nM |  |  |
| GUCUUGUCAGGAUAUCUUACAUAACAAUCGUAGUUACCAUUGGAGAAGGGACAUGAGGAUCACCCAUGUUAGCC | 17.2 nM | 19.1 nM |  |  |
| CCCUACGUUUCGUAGCAGUGUCAUCGAGAAGGCCCUGACAUGAGGAUCACCCAUGUUGUUACAUGGGAGGAUAUCGAUGAUGGG |  |  | 23 nM | 6.1 nM |
| CAGACACAUGAGGAUCACCCAUGUGAGGAUAUGCGUACGUUGUCCGUAGGCGACGUGCGCAGAAGGCACAAAGG | 73.4 nM | 104 nM |  |  |
| UCAUUAGCGGGCGGGUCGGUUGGACAUGAGGAUCACCCAUGUAGAAGGACCGGUGGACUCCGGCGGUAGGAUAUACAUUUGGUG | 22 nM | 30.7 nM |  |  |
| AAUUUAAUACAUGAGGAUCACCCAUGUAAAUUAAUUAAGAUCAAGGAUAUCAGCUCGAUUAGAGCUGAGAAGGUGAUCACAUGU |  |  | 368 nM | 99.4 nM |
| UUAUUAUAUGUAGGAUAUGCAUAUUAUUAUUAUGCAGAAGGACAUGAGGAUCACCCAUGUAUAUUAUUAUUGUAUAUUAUAUAU | 28.4 nM | 46.1 nM |  |  |
| AUGGAUGUCACAGGAUAUGCUAUGGAUACCAUAGCAGAAGGGUGAUCCAUCCUAUGUAAAUACAUGAGGAUCACCCAUGUAUCC |  |  | 112 nM | 73.6 nM |
| CGCGAACAGUUUAACAUGAGGAUCACCCAUGUGGACUCAUGGUAGGAUAUCGGGAAGGAGGAAACCGAGAAGGGCUGGUGAGCC |  |  | 583 nM | 419 nM |
| CCUGGCUUAGGAUAUACAGGAACCGAGAACCCGGAAGUGAAACAUGAGGAUCACCCAUGUAGAAGGAAGAAAGC | 26.8 nM | 23.1 nM |  |  |
| UUUAUUUUGCAAGGAUAUGUUUAAUUUUAGUUUCCUUAAACAUGAGGAUCACCCAUGUUAUACUUACAGAAGGUGCAUAAUUUU | 90.6 nM | 52.5 nM |  |  |
| AAAAUAAGGCGAGGAUAUCGACAGCAUGUGUGACGAGAAGGCGCGAUAGGUGGGUUCCUUGACAUGAGGAUCACCCAUGUAGAA | 65.7 nM | 114 nM |  |  |
| UUUUUUUACUAGGAUAUCAGAGUCGAAAGACUCUGAGAAGGAGUAACAUGAGGAUCACCCAUGUGUCCUUUUUU | 20.1 nM | 49.3 nM |  |  |
| GAAUGUCGGGUAGGAUAUGACGUGCCACGGAGGUCAGAAGGGCCACGACAUGAGGAUCACCCAUGUACUAUGUUCCUUUUUCGA | 13.6 nM | 31.8 nM |  |  |
| AAGAAGUCAGGAUAUCCUGCUCGUCACUUGCGUGAUGAGUAGGAGAAGGGACAUGAGGAUCACCCAUGUAAAGG | 137 nM | 267 nM |  |  |
| GUAGCUAUCGGAGGAUAUUCAUACCGGAAACGGACAUGAGGAUCACCCAUGUGCCGAAAGGCUUGGGAGAAGGCCGAUAGCUAC |  |  | 297 nM | 18.5 nM |
| AAUUCACAUGAGGAUCACCCAUGUAUUGCGAGCGCGAUUACGUAGGAUAUCCAUCAAAACAGAUAGGAGAAGGGCGUACUAUCU |  |  | 253 nM | 185 nM |
| UUUGCAUGACGAGGAUAUCAUUUAUUUCUUGAUUGAGAAGGCGUUCUUUUUACUACCUAACAUGAGGAUCACCCAUGUGACAGU |  |  | 16.1 nM | 12.7 nM |
| AAUAACAGAGGAUAUACAAAAAUAAAAGGAAACAAAAGAAAACAUGAGGAUCACCCAUGUAGAAGGCUGAAUAA | 21.1 nM | 18.9 nM |  |  |
| UGUCGGAACAGAGGAUAUUACAUGAGGAUCACCCAUGUAUGAACCAAUAGCUGGAAACAGCAAUGUAAGAAGGCUGCUCCGACA | 11.9 nM | 147 nM |  |  |
| AGACGGAGCUGAGGAUAUAACAUGAGGAUCACCCAUGUAAGUCUCCAGGAAACUGGAGACAAUAGUUAGAAGGCAGCUCCGUCA | 13.6 nM | 22.3 nM |  |  |
| UUUGCAACAUGAGGAUCACCCAUGUAGGAUAUCGCUAUUGUAAUCAUGAAACAUGAUUACAAUAGCGAGAAGGACAUAUGCUUU | 20.1 nM | 18.3 nM |  |  |
| UGUAUUAACGGAGGAUAUCGAUAUCAAACAUGAGGAUCACCCAUGUUGAGGAUCACCCAUGUCCACGAGAAGGCCGGCGUACUC |  |  | 30.3 nM | 30 nM |
| UUAAAUCAUGUAGGAUAUGCAUGGCGAAGCUACGCAGAAGGACAUGAGGAUCACCCAUGUUAUAGCGUCUGGAAACAGAUGCAA | 101 nM | 177 nM |  |  |
